Published values collected from several papers.
PBRM1 bromodomain: Protein polybromo-1, bromodomain (PBRM1, Homo sapiens, UniProt Q86U86)
PBRM1 BD2: Protein polybromo-1, BD2 (PBRM1, Homo sapiens, UniProt Q86U86)
BRD2 BD2: Bromodomain-containing protein 2, BD2 (BRD2, Homo sapiens, UniProt P25440)

The ΔTm of `CCC(/C=C1\CCn2c1nc(=O)c1ccc(O)cc12)CC` is reported as -0.42 °C (PBRM1 bromodomain; thermal stability, DSF; 100 µM).
With `CCCOc1ccc(OC)c(F)c1C(=O)c1ccc(C(=O)N[C@@H]2CNC[C@H]2NC(=O)c2ccc3[nH]ncc3c2)cc1` the remaining activity was 78% (Serine/threonine-protein kinase N2 (PKN2, Homo sapiens, UniProt Q16513); enzyme activity, inhibitor; 50 nM).
With `CC/C=C1\CCn2c1nc(=O)c1c(Cl)cccc12` the ΔTm was 5.03 °C (PBRM1 bromodomain; thermal stability, DSF; 100 µM).
With `COc1cc(NC(C)=O)c(Cl)cc1C(=O)Nc1nccs1` the inhibition was 2.6% (Muscarinic acetylcholine receptor M1 (CHRM1, Homo sapiens, UniProt P11229); cell-free assay; 10 µM).
With `CCC/C=C1\CCn2c1nc(=O)c1c(Cl)cccc12` the ΔTm was 3.03 °C (PBRM1 BD2; thermal stability, DSF; 100 µM).
`Cc1cc2c(cc1N1C(=O)c3cccc4c(Cl)ccc(c34)C1=O)n(C)c(=O)n2C` gave a ΔTm of 0.3 °C (Bromodomain-containing protein 2, BD1 (BRD2, Homo sapiens, UniProt P25440); thermal stability, DSF; 10 µM).
`CC(C)CC(C)N1CCCn2c1nc1c2c(=O)n(C)c(=O)n1C` (stereo not drawn) has an inhibition of 1% (Adenosine receptor A2b (ADORA2B, Homo sapiens, UniProt P29275); ligand displacement, radioligand; 10 µM, cell membranes).
For `Cc1cnc(NC2CCOCC2)nc1-n1cnc(C(=O)NC(CN)c2cc(F)cc(Cl)c2)c1` (stereo not drawn), the remaining activity was 99% (Tyrosine-protein kinase ABL1 (Abl1, Mus musculus, UniProt P00520); enzyme activity, inhibitor, radiometric; 1 µM).
`CN(C)C1CCN(CC#Cc2nn(C3CCCC3)c3nc(NCc4ccccc4)ncc23)C1` (stereo not drawn) gave an inhibition of 31% (Insulin receptor (INSR, Homo sapiens, UniProt P06213); enzyme activity, inhibitor, FRET; 10 µM).
The Km of `O=[N+]([O-])OCC(CO[N+](=O)[O-])O[N+](=O)[O-]` is reported as ~20 µM (Aldehyde dehydrogenase, mitochondrial (ALDH2, Homo sapiens, UniProt P05091); enzyme activity, substrate).
For `O=c1nc2n(c3cccc(Cl)c13)CC/C2=C\c1ccccc1`, the ΔTm was -6.11 °C (PBRM1 BD2; thermal stability, DSF; 100 µM).
`Cc1ccc(C(=O)Nc2ccc(CN3CCN(C)CC3)c(C(F)(F)F)c2)cc1C#Cc1cnc2cccnn12` gave a remaining activity of 100% (Casein kinase I isoform alpha-like (CSNK1A1L, Homo sapiens, UniProt Q8N752); enzyme activity; 23.5 nM).
`C[S+]([O-])c1ccc(-c2nc(-c3ccncc3)c(-c3ccc(F)cc3)[nH]2)cc1` (stereo not drawn) gave a ΔTm of 0.4 °C (PBRM1 BD2; thermal stability, DSF; 10 µM).
With `NS(=O)(=O)c1ccc(Nc2nc(-c3ccc(F)cc3)c3ccccc3n2)cc1` the remaining binding was 10% (BRD2 BD2; binding, competition with immobilised ligand; 1 µM).
`Oc1ccc(-c2nc(-c3ccncc3)c(-c3ccc(F)cc3)[nH]2)cc1` has a ΔTm of 0.66 °C (BRD2 BD2; thermal stability, DSF; 10 µM).
`CC(C)(C)C/C=C1\CCn2c1nc(=O)c1c(Cl)cccc12` gave a ΔTm of 7.06 °C (PBRM1 bromodomain; thermal stability, DSF; 100 µM).
`Cc1cnc(Nc2ccc(OCCN3CCCC3)cc2)nc1Nc1cccc(S(=O)(=O)NC(C)(C)C)c1` has a ΔTm of 0.08 °C (PBRM1 bromodomain; thermal stability, DSF; 10 µM).
`CCC(/C=C1\CCn2c1nc(=O)c1cc(Cl)ccc12)CC` has a ΔTm of 0.47 °C (PBRM1 BD2; thermal stability, DSF; 100 µM).
